The results in this text go back to ChEMBL document CHEMBL4196022, “Alkynyl-containing phenylthiazoles: Systemically active antibacterial agents effective against methicillin-resistant Staphylococcus aureus (MRSA)” (Eur J Med Chem, 2018).

A word on the EC50: it is the concentration at which the effect is half-maximal. The term MIC denotes the lowest concentration that inhibits growth of the organism. High values mean weaker potency, low ones greater potency.

Data set [1] in a line: Induction of proton motive force collapse in Escherichia coli inverted membrane vesicle in presence of succinate/O2-driven PMF generation system by ACMA-based fluorescence assay. The class given is functional, cell membranes. The method, boiled down: (§1)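 E. coli inverted membrane vesicles had proton motive force generated either by ATP or by succinate/O2. PMF collapse was followed as a dose response to give EC50, with CCCP as the reference uncoupler.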

The nature of data set [2]: Induction of proton motive force collapse in Escherichia coli inverted membrane vesicle in presence of ATP-driven PMF generation system by ACMA-based fluorescence assay. The format is functional, cell membranes. In outline: as §1
Data set [3] deals with Staphylococcus aureus. Kind of data set: Antibacterial activity against methicillin-resistant Staphylococcus aureus NRS107 after 20 hrs by broth microdilution assay. The class given is functional. The note with it: NRS107, 20 h. The method, boiled down:
(§2)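 Broth microdilution per CLSI in cation-adjusted Mueller Hinton broth. Compounds serially diluted, in triplicate. Incubation at 37 °C for at least 20 hours. MIC taken as the lowest concentration with no visible bacterial growth.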
A general note: In broth dilution the organism is exposed to a series of concentrations in liquid medium.

Data set [4] has as its system Staphylococcus aureus. In words: Ratio of MBC to MIC for vancomycin-resistant Staphylococcus aureus VRS12. The format is functional. In outline:
(§3)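 MBC/MIC ratio. […] MBC by plating no-growth wells onto tryptic soy agar at 37 °C for at least 18 h; taken as the concentration giving 99.9% growth inhibition.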

Data set [5] has as its system Staphylococcus aureus. In words: Bactericidal activity against methicillin-resistant Staphylococcus aureus NRS107 up to 18 hrs by broth microdilution assay. The class given is functional. The note with it: NRS107, 18 h, read-out: MBC99.9.
In data set [6] the test system is Staphylococcus aureus. Kind of data set: Bactericidal activity against methicillin-resistant Staphylococcus aureus NRS119 up to 18 hrs by broth microdilution assay. The class given is functional. The conditions noted are these: NRS119, 18 h, read-out: MBC99.9.
Data set [7] relates to Staphylococcus aureus. Kind of data set: Antibacterial activity against vancomycin-resistant Staphylococcus aureus VRS11a after 20 hrs by broth microdilution assay. The format is functional. In outline: as §2
The subject of data set [8] is Staphylococcus aureus. Kind of data set: Bactericidal activity against methicillin-resistant Staphylococcus aureus USA300 assessed as reduction in bacterial load at 4 times MIC after 24 hrs by time kill assay relative to control. The class given is functional.
In data set [9] the test system is Staphylococcus aureus. Kind of data set: Ratio of MBC to MIC for vancomycin-resistant Staphylococcus aureus VRS11a. The class given is functional. The method, boiled down: as §3
Another data set concerns HRT-18 cell line. In words: Cytotoxicity against human HRT18 cells assessed as reduction in cell viability up to 32 ug/ml after 2 hrs by MTS assay. The class given is cell-based. The conditions noted are these: hrt-18, 2 h. For orientation: Tetrazolium dyes change colour on reduction, which living cells bring about.
Data set [10] deals with Staphylococcus aureus. In words: Bactericidal activity against methicillin-resistant Staphylococcus aureus USA300 assessed as reduction in bacterial load at 4 times MIC after 12 hrs by time kill assay relative to control. The format is functional.
Data set [11] relates to Staphylococcus aureus. In words: Bactericidal activity against methicillin-resistant Staphylococcus aureus USA300 assessed as reduction in bacterial load at 4 times MIC after 4 hrs by time kill assay relative to control. The format is functional.
In data set [12] the test system is Staphylococcus aureus. In words: Ratio of MBC to MIC for methicillin-resistant Staphylococcus aureus NRS123 (USA400). The class given is functional. In outline: as §3
Data set [13] has as its system Staphylococcus aureus. Kind of data set: Bactericidal activity against methicillin resistant Staphylococcus aureus NRS123 (USA400) up to 18 hrs by broth microdilution assay. The class given is functional. The note with it: read-out: MBC99.9.
The test system of data set [14] is Staphylococcus aureus. In words: Bactericidal activity against methicillin resistant vancomycin-resistant Staphylococcus aureus VRS12 up to 18 hrs by broth microdilution assay. The class given is functional. The conditions noted are these: VRS12, 18 h, read-out: MBC99.9. In outline: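 MBC set up from the MIC plates. Aliquots from wells with no growth spotted onto tryptic soy agar and incubated at 37 °C for at least 18 hours. MBC taken as the lowest concentration giving 99.9% inhibition of bacterial growth.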

Data set [15] deals with Staphylococcus aureus. In words: Potency index, ratio of vancomycin MIC to compound MIC for antibacterial activity against vancomycin-resistant Staphylococcus aureus VRS10. The format is functional.
In data set [16] the test system is Staphylococcus aureus. Kind of data set: Ratio of MBC to MIC for methicillin-resistant Staphylococcus aureus USA300. The class given is functional. The method, boiled down: as §3
The subject of data set [17] is Staphylococcus aureus. Kind of data set: Potency index, ratio of vancomycin MIC to compound MIC for antibacterial activity against vancomycin-resistant Staphylococcus aureus VRS11a. The format is functional.
For data set [18], the system named is Staphylococcus aureus. In words: Ratio of MBC to MIC for vancomycin-resistant Staphylococcus aureus VRS10. The format is functional. In outline:
as §3

For a further data set, the system named is J774. In words: Cytotoxicity against mouse J774 cells assessed as reduction in cell viability up to 16 ug/ml after 24 hrs by MTS assay. The format is cell-based. The note with it: j774, 24 h. The method, boiled down:
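J774 murine macrophages were grown in DMEM with 10% FBS at 37 °C, 5% CO2. Compounds were tested at 8, 16 and 32 μg/mL in triplicate for 24 h, with a DMSO-matched control. MTS was added for 4 h and absorbance read at 490 nm. Viability is given as % of DMSO control (mean ± SD); Student t-test with Holm-Sidak test.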

The subject of data set [19] is Staphylococcus aureus. Kind of data set: Antibacterial activity against vancomycin-resistant Staphylococcus aureus VRS12 after 20 hrs by broth microdilution assay. The format is functional. The note with it: VRS12, 20 h. In outline: as §2
The test system of data set [20] is Staphylococcus aureus. In words: Ratio of MBC to MIC for methicillin-resistant Staphylococcus aureus NRS119. The class given is functional. In outline:
as §3

Data set [21] in a line: Selectivity index, ratio of toxic concentration for human HRT18 cells to MIC for methicillin-resistant Staphylococcus aureus. The class given is toxicity. The note with it: read-out: Selectivity Index.
The test system of data set [22] is Staphylococcus aureus. Kind of data set: Antibacterial activity against methicillin-resistant Staphylococcus aureus NRS119 after 20 hrs by broth microdilution assay. The class given is functional. The conditions noted are these: NRS119, 20 h. In outline: as §2
The test system of data set [23] is Staphylococcus aureus. Kind of data set: Antibacterial activity against methicillin-resistant Staphylococcus aureus NRS123 (USA400) infected in mouse J774 cells at 16 ug/ml after 24 hrs. The format is functional, organism-based. In outline:
(§4)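 J774 macrophages grown in DMEM with 10% FBS at 37 °C, 5% CO2. Infected with USA400 at MOI ~100:1 for 1 h, then washed with gentamicin 50 μg/mL. Treated in triplicate wells for 24 h, washed with gentamicin again and lysed with 0.1% Triton X-100. Lysate plated on tryptic soy agar for 18–22 h; CFU/mL counted.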

The subject of data set [24] is Staphylococcus aureus. In words: Bactericidal activity against methicillin-resistant Staphylococcus aureus USA300 up to 18 hrs by broth microdilution assay. The format is functional. The conditions noted are these: USA300, 18 h, read-out: MBC99.9.
The test system of data set [25] is Staphylococcus aureus. Kind of data set: Bactericidal activity against methicillin resistant vancomycin-resistant Staphylococcus aureus VRS11a up to 18 hrs by broth microdilution assay. The format is functional. The note with it: read-out: MBC99.9.
Data set [26] relates to Staphylococcus aureus. In words: Potency index, ratio of vancomycin MIC to compound MIC for antibacterial activity against vancomycin-resistant Staphylococcus aureus VRS12. The format is functional.
Data set [27] has as its system Staphylococcus aureus. Kind of data set: Antibacterial activity against vancomycin-resistant Staphylococcus aureus VRS10 after 20 hrs by broth microdilution assay. The format is functional. The conditions noted are these: VRS10, 20 h. The method, boiled down: as §2
Data set [28] concerns Staphylococcus aureus. In words: Bactericidal activity against methicillin resistant vancomycin-resistant Staphylococcus aureus VRS10 up to 18 hrs by broth microdilution assay. The format is functional. The conditions noted are these: VRS10, 18 h, read-out: MBC99.9.
Data set [29] relates to Staphylococcus aureus. In words: Antibacterial activity against methicillin-resistant Staphylococcus aureus USA300 after 20 hrs by broth microdilution assay. The class given is functional. The note with it: USA300, 20 h. The method, boiled down: as §2
Data set [30] deals with Staphylococcus aureus. Kind of data set: Ratio of MBC to MIC for methicillin-resistant Staphylococcus aureus NRS107. The format is functional. In outline:
as §3

Data set [31] has as its system Staphylococcus aureus. Kind of data set: Antibacterial activity against methicillin-resistant Staphylococcus aureus NRS123 (USA400) after 20 hrs by broth microdilution assay. The class given is functional. The method, boiled down: as §2
In data set [32] the test system is Staphylococcus aureus. Kind of data set: Bactericidal activity against methicillin-resistant Staphylococcus aureus NRS123 (USA400) at 4 times MIC after 24 hrs by time kill assay. The format is functional, organism-based.
Data set [33] relates to Staphylococcus aureus. Kind of data set: Antibacterial activity against methicillin-resistant Staphylococcus aureus USA300 infected in Caenorhabditis elegans AU37 assessed as reduction in bacterial burden at 20 ug/ml after 18 hrs relative to control. The format is functional. In outline:
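L4-stage C. elegans AU37 infected on USA300 lawns for 6 h and washed with M9 buffer. 25–30 worms per well exposed to 20 μg/mL for 18 h, in triplicate. Worms then lysed and plated on TSA with 5 μg/mL nalidixic acid for 17 h at 37 °C. CFU per worm expressed as % reduction versus PBS.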

In data set [34] the test system is Staphylococcus aureus. Kind of data set: Antibacterial activity against methicillin-resistant Staphylococcus aureus NRS123 (USA400) infected in mouse J774 cells at 4 ug/ml after 24 hrs. The format is functional, organism-based. The method, boiled down: as §4

Values after ≈ are worked out from the molar mass of the structure shown. Active and inactive are the calls of the source. No cut-off for these calls is given here.

In the case of `N#CC(C#N)=NNc1cccc(Cl)c1` [CARBONYL CYANIDE M-CHLOROPHENYLHYDRAZONE], the values for the EC50 in [1] and in data set [2] were 210 nM and 470 nM, respectively.

Turning to `C/C(=N\NC(=N)N)c1sc(-c2ccc(C#CC3CCCCC3)cc2)nc1C`, the MIC with Staphylococcus aureus [3] was 16 µg/mL (≈ 42.2 µM); against Staphylococcus aureus [7], 1 µg/mL (≈ 2.63 µM); in the data set on Staphylococcus aureus [19], 2 µg/mL (≈ 5.27 µM); against Staphylococcus aureus [22], 4 µg/mL (≈ 10.5 µM); against Staphylococcus aureus [27], 2 µg/mL (≈ 5.27 µM); against Staphylococcus aureus [29], 2 µg/mL (≈ 5.27 µM). In the data set on Staphylococcus aureus [31], this compound came in with an MIC of 2 µg/mL (≈ 5.27 µM). The Ratio entry in the data set on Staphylococcus aureus [4] is on record as “<=3”; in the data set with Staphylococcus aureus [9] it was “<=3”; in the data set with Staphylococcus aureus [12], “<=3”; with Staphylococcus aureus [15] it was >100; in the data set with Staphylococcus aureus [16] it was “<=3”; in the data set on Staphylococcus aureus [17], >100. Moreover, the Ratio result in the data set on Staphylococcus aureus [18] was “<=3”; with Staphylococcus aureus [20], “<=3”; with Staphylococcus aureus [26], 8; in the data set on Staphylococcus aureus [30], “<=3”. Further, the MBC in the data set on Staphylococcus aureus [5] was determined as 16 µg/mL (≈ 42.2 µM); with Staphylococcus aureus [6], 4 µg/mL (≈ 10.5 µM); in the data set with Staphylococcus aureus [13], 2 µg/mL (≈ 5.27 µM); in the data set on Staphylococcus aureus [14], 2 µg/mL (≈ 5.27 µM); in the data set on Staphylococcus aureus [24], 4 µg/mL (≈ 10.5 µM); in the data set on Staphylococcus aureus [25] it was 2 µg/mL (≈ 5.27 µM). In the data set on Staphylococcus aureus [28], the MBC was 2 µg/mL (≈ 5.27 µM). The Activity in the data set with Staphylococcus aureus [8] is on record as 4.3 deltalog10CFU/ml; in the data set on HRT-18 cell line, “Non-Toxic”; in the data set with Staphylococcus aureus [10], 2.8 deltalog10CFU/ml; with Staphylococcus aureus [11] it was 1.9 deltalog10CFU/ml; in the data set with J774 it was “Non-Toxic”. Also, the selectivity ratio in data set [21] was in the range of 7 to 31. Also, the result with Staphylococcus aureus [23] was inactive.

`CN[C@H](CC(C)C)C(=O)N[C@H]1C(=O)N[C@@H](CC(N)=O)C(=O)N[C@H]2C(=O)N[C@H]3C(=O)N[C@H](C(=O)N[C@H](C(=O)O)c4cc(O)cc(O)c4-c4cc3ccc4O)[C@H](O)c3ccc(c(Cl)c3)Oc3cc2cc(c3O[C@@H]2O[C@H](CO)[C@@H](O)[C@H](O)[C@H]2O[C@H]2C[C@](C)(N)[C@H](O)[C@H](C)O2)Oc2ccc(cc2Cl)[C@H]1O` [VANCOMYCIN]: the result with Staphylococcus aureus [32] and in the data set on Staphylococcus aureus [33] was Active. In addition, in the data set on Staphylococcus aureus [14], the MBC was 256 µg/mL (≈ 177 µM). Besides, the MIC in the data set with Staphylococcus aureus [19] came out at 16 µg/mL (≈ 11 µM). Moreover, in the data set with Staphylococcus aureus [34], the result was inactive.
